Assay results: ChEMBL document CHEMBL2086380 (J Med Chem, 2012)
pEC50, pIC50: −log10 of the molar value. Values after ≈ are worked out from the molar mass of the structure shown. Values belong to the compound of their own block, whether it stands above or below them. Active and inactive are the calls of the source. The calls are words filed in the database; no cut-off is given here.

Legend:
HCT-116 [1] = assay: Antiproliferative activity against human HCT116 cells after 72 hrs by CellTiterGlo assay; conditions: HCT-116, 72 h
A-375 [2] = assay: Antiproliferative activity against human A375 cells after 72 hrs by CellTiterGlo assay; conditions: A-375, 72 h
A-375 [3] = assay: Ratio of EC50 for human HCT116 cells to EC50 for human A375 cells; type: functional
[4] = Plasma protein binding in rat; type: ADME, cell-free; conditions: read-out: PPB (converted)
[5] = Clearance in rat at 1 mg/kg, iv; type: ADME, organism-based; set-up: dose 1 mg/kg, route intravenous; conditions: in vivo
[6] = Half life in rat at 1 mg/kg, iv; type: ADME, organism-based; set-up: dose 1 mg/kg, route intravenous; conditions: in vivo
[7] = Volume of distribution at steady state in rat at 1 mg/kg, iv; type: ADME, organism-based; set-up: dose 1 mg/kg, route intravenous; conditions: in vivo, read-out: Vdss
[8] = AUC in rat at 1 mg/kg, iv; type: ADME, organism-based; set-up: dose 1 mg/kg, route intravenous; conditions: plasma
[9] = AUC in rat at 5 mg/kg, po; type: ADME, organism-based; set-up: dose 5 mg/kg, route oral; conditions: plasma
Method in brief: (§1)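 Oral PK: rat dosed 5 mg/kg PO as solution; mouse dosed 25 mg/kg PO as suspension. Plasma AUC (μM·h) and bioavailability F (%) determined.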

[10] = Oral bioavailability in rat at 5 mg/kg; type: ADME, organism-based; conditions: in vivo; method in brief: as §1
[11] = target: T1, Dual specificity mitogen-activated protein kinase kinase 1 (Homo sapiens, UniProt Q02750); assay: Inhibition of MEK1-mediated ERK1 phosphorylation after 30 mins by HTRF assay
[12] = Ratio of EC50 for human HCT116 cells to IC50 for MEK1-mediated ERK1 phosphorylation; set-up: species or system HCT-116
[13] = Ratio of EC50 for human A375 cells to IC50 for MEK1-mediated ERK1 phosphorylation; set-up: species or system A-375
[14] = target: T1, Dual specificity mitogen-activated protein kinase kinase 1; assay: Inhibition of MEK1-mediated ERK1 phosphorylation in human A375 cells after 2 hrs by immunofluorescence high content imaging
[15] = target: T1, Dual specificity mitogen-activated protein kinase kinase 1; assay: Inhibition of MEK1-mediated ERK1 phosphorylation in human HCT116 cells after 2 hrs by immunofluorescence high content imaging
[16] = Permeability from apical to basal side of MDCK cells; type: ADME, cell-based, Canis lupus familiaris; conditions: dog, read-out: permeability
Method in brief: (§2)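 MDCK monolayer permeability measured in A→B and B→A directions, expressed as ×10⁻⁶ cm/s; efflux ratio taken as B:A over A:B.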

[17] = Efflux ratio of permeability from basal to apical to apical to basal side of MDCK cells; type: ADME, cell-based, Canis lupus familiaris; conditions: dog; method in brief: as §2
[18] = Permeability from basal to apical side of MDCK cells; type: ADME, cell-based, Canis lupus familiaris; conditions: dog, read-out: permeability; method in brief: as §2
Rattus norvegicus [19] = species on record: Rattus norvegicus; assay: Unbound clearance in rat; type: ADME, organism-based; conditions: in vivo
Rattus norvegicus [20] = assay: Unbound AUC in po dosed rat; type: ADME, organism-based; conditions: in vivo
[21] = Plasma protein binding in mouse; type: ADME, cell-free; conditions: read-out: PPB (converted)
[22] = Half life in mouse at 1 mg/kg, iv; type: ADME, organism-based; set-up: dose 1 mg/kg, route intravenous; conditions: in vivo
[23] = Volume of distribution at steady state in mouse at 1 mg/kg, iv; type: ADME, organism-based; set-up: dose 1 mg/kg, route intravenous; conditions: in vivo, read-out: Vdss
[24] = (§3) AUC in mouse at 1 mg/kg, iv; type: ADME, organism-based, Plasma; set-up: dose 1 mg/kg, route intravenous; conditions: plasma
[25] = (§4) AUC in mouse at 25 mg/kg, po; type: ADME, organism-based, Plasma; set-up: dose 25 mg/kg, route oral; conditions: plasma; method in brief: as §1
Mus musculus [26] = assay: Oral bioavailability in mouse at 25 mg/kg; type: ADME, organism-based; conditions: in vivo; method in brief: as §1
[27] = Clearance in mouse at 1 mg/kg, iv; type: ADME, organism-based; set-up: dose 1 mg/kg, route intravenous; conditions: in vivo
HCT-116 [28] = assay: Antitumor activity against human HCT116 cells xenografted in nude nu/nu mouse assessed as tumor growth inhibition at 5 mg/kg, po administered QD for 3 weeks relative to vehicle-treated control; type: functional
Method in brief: (§5)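 HCT116 colorectal xenografts in nude mice; animals randomized, dosed orally once daily for 3 weeks at 5, 25 or 75 mg/kg vs vehicle. Tumor volume and body weight tracked; animals euthanized at tumor volume >2000 mm³ or body weight loss >20%.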

Cytochrome P450 2C9 = Cytochrome P450 2C9 (Homo sapiens, UniProt P11712); assay: Inhibition of CYP2C9; type: ADME
Cytochrome P450 2C19 = Cytochrome P450 2C19 (Homo sapiens, UniProt P33261); assay: Inhibition of CYP2C19; type: ADME
[29] = Half life in mouse at 25 mg/kg, po; type: ADME, organism-based; set-up: dose 25 mg/kg, route oral; conditions: in vivo
Mus musculus [30] = assay: as §3; type: ADME, organism-based, Plasma; set-up: dose 1 mg/kg, route intravenous; conditions: in vivo
Mus musculus [31] = assay: as §4; type: ADME, organism-based, Plasma; set-up: dose 25 mg/kg, route oral; conditions: in vivo; method in brief: as §1
[32] = Solubility of the compound at pH 6.5; type: physicochemical; conditions: buffer
Method in brief: (§6)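 Solubility measured in aqueous buffer at pH 6.5 and in fasted-state simulated intestinal fluid (FASSIF), expressed in […].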

[33] = Solubility of the compound in fasted state simulated intestinal fluid; type: physicochemical; method in brief: as §6
Rattus norvegicus [34] = assay: Drug metabolism in rat assessed as glucuronidation at 5 mg/kg, po; type: ADME, organism-based; set-up: dose 5 mg/kg, route oral; conditions: in vivo
Rattus norvegicus [35] = assay: Drug metabolism in rat assessed as hydroxamate cleavage at 5 mg/kg, po; type: ADME, organism-based; set-up: dose 5 mg/kg, route oral; conditions: in vivo
Mus musculus [36] = assay: Toxicity in nude nu/nu mouse bearing human HCT116 xenograft assessed as body weight loss at 5 mg/kg, po administered QD for 3 weeks relative to vehicle-treated; type: organism-based; set-up: dose 5 mg/kg, route oral; conditions: in vivo, 504 h; method in brief: as §5
HCT-116 [37] = assay: Antitumor activity against human HCT116 cells xenografted in nude nu/nu mouse assessed as tumor growth inhibition at 25 and 75 mg/kg, po administered QD for 3 weeks relative to vehicle-treated; type: functional, organism-based; set-up: dose 75 mg/kg; method in brief: as §5
Mus musculus [38] = assay: Toxicity in nude nu/nu mouse bearing human HCT116 xenograft assessed as body weight loss at 75 mg/kg, po administered QD for 3 weeks relative to vehicle-treated; type: organism-based; set-up: dose 75 mg/kg, route oral; conditions: in vivo, 504 h; method in brief: as §5
Mus musculus [39] = assay: Inhibition of MEK-mediated ERK1/2 Thr185/Tyr187 phosphorylation in human HCT116 cells xenografted in nude nu/nu mouse at 25 mg/kg, po administered as single dose after 8 hrs relative to vehicle-treated control; type: functional; conditions: HCT-116, 8 h

T1 sequence (Q02750 whole entry): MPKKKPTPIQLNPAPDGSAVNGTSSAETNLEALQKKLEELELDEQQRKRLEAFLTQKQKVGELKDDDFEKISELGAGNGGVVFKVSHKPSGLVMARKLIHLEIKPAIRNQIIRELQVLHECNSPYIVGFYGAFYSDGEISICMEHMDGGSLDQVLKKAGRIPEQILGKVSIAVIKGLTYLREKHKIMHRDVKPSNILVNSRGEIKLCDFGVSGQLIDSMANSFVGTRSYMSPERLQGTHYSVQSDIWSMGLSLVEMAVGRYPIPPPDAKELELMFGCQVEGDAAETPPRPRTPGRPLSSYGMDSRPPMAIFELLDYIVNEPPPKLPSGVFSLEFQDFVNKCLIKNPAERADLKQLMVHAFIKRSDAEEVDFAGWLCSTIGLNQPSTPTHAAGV
Cytochrome P450 2C19, sequence (P33261 whole entry): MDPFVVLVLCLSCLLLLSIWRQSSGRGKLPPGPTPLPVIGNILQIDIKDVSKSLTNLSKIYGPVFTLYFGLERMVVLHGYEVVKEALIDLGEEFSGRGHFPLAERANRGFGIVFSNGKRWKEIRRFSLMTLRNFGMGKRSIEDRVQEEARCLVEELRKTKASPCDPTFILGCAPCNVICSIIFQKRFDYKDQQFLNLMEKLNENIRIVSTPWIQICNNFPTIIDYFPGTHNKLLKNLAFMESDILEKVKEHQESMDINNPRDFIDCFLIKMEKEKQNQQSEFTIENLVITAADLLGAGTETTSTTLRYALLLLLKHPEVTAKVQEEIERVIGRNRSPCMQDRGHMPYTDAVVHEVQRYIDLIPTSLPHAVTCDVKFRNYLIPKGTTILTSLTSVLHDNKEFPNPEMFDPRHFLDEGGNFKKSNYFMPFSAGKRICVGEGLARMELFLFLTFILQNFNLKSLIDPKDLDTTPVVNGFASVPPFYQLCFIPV
Cytochrome P450 2C9, sequence (P11712 whole entry): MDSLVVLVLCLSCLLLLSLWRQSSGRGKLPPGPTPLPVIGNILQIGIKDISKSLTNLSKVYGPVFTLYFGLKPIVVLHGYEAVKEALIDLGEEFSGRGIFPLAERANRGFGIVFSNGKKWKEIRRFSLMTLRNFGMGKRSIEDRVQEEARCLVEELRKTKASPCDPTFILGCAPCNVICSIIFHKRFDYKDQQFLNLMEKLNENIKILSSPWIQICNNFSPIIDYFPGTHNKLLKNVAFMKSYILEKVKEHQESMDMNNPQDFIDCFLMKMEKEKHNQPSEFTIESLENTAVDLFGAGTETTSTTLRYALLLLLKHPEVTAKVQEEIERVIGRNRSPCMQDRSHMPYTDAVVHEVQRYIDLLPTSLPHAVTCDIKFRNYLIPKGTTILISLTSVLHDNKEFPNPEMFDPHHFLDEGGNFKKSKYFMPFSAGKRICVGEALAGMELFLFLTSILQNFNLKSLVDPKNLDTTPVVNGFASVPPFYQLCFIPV

pEC50 (HCT-116 [1]): 7.51
pEC50 (A-375 [2]): 7.92
Papp A→B [16]: 2 ×10⁻⁶ cm/s
pIC50 [11]: 7.82
efflux ratio [17]: 3.5
Papp B→A [18]: 7.1 ×10⁻⁶ cm/s
pEC50 [14]: 8.43
pEC50 [15]: 9.40
Compound: O=C(NOC[C@H](O)CO)c1ccc2[nH]ncc2c1Nc1ccc(I)cc1F
Ratio [12]: 2
Ratio [13]: 0.8

pEC50 (HCT-116 [1]): 6.50
pEC50 (A-375 [2]): 6.58
Compound: O=C(NOC[C@H](O)CO)c1oc2ccncc2c1Nc1ccc(I)cc1F

pEC50 (HCT-116 [1]): 7.21
pEC50 (A-375 [2]): 8.00
fraction unbound [4]: 0.008
clearance [5]: 15 mL/min/kg
half-life [6]: 1.6 h
Vd [7]: 0.97 L/kg
AUC [8]: 2.2 µM·h
AUC [9]: 5.7 µM·h
bioavailability [10]: 51%
pIC50 [11]: 7.70
CL free (Rattus norvegicus [19]): 1875 mL/min/kg
fAUC (Rattus norvegicus [20]): 0.046 µM·h
pEC50 [14]: 8.96
pEC50 [15]: 9.05
Compound: O=C(NOC[C@H](O)CO)c1ccc2cnsc2c1Nc1ccc(I)cc1F
Ratio [12]: 2.9
Ratio [13]: 0.47

pEC50 (HCT-116 [1]): 7.36
pEC50 (A-375 [2]): 8.15
inhibition (INH) (Cytochrome P450 2C9): Not Active
inhibition (INH) (Cytochrome P450 2C19): Not Active
Compound: O=C(NOCCO)c1ccc2cnsc2c1Nc1ccc(I)cc1F

Second part, the compound before the results:

Compound: O=C(NOCCO)c1ccc2[nH]ncc2c1Nc1ccc(Br)cc1F
pEC50 (HCT-116 [1]): 6.71
pEC50 (A-375 [2]): 7.72
Ratio EC50 (A-375 [3]): 8
fraction unbound [4]: 0.035
clearance [5]: 54 mL/min/kg
half-life [6]: 0.36 h
Vd [7]: 1.5 L/kg
AUC [8]: 0.75 µM·h
AUC [9]: 1.29 µM·h
bioavailability [10]: 34%
pIC50 [11]: 6.90
Ratio [12]: 1.5
Ratio [13]: 0.15
pEC50 [14]: 8.19
pEC50 [15]: 8.47

Compound: C[C@H](O)CONC(=O)c1oc2c(F)cncc2c1Nc1ccc(I)cc1F
pEC50 (HCT-116 [1]): 6.76
pEC50 (A-375 [2]): 7.64
Ratio EC50 (A-375 [3]): 8
fraction unbound [21]: 0.016
half-life [22]: 2.3 h
Vd [23]: 0.71 L/kg
AUC [24]: 4.42 µM·h
AUC [25]: 192 µM·h
F (Mus musculus [26]): 173%
pIC50 [11]: 7.46
clearance [27]: 7.7 mL/min/kg
Activity (HCT-116 [28]): Active
Ratio [12]: 5
Ratio [13]: 0.65
pEC50 [14]: 8.14
pEC50 [15]: 8.40

Compound: CCONC(=O)c1ccc2[nH]ncc2c1Nc1ccc(I)cc1F
pEC50 (HCT-116 [1]): 6.88
pEC50 (A-375 [2]): 8.31
pIC50 [11]: 7.03
pEC50 [14]: 8.62
pEC50 [15]: 8.89

Compound: O=C(NOCC1CC1)c1ccc2[nH]ncc2c1Nc1ccc(I)cc1F
pEC50 (HCT-116 [1]): 6.90
pEC50 (A-375 [2]): 8.05

Compound: O=C(NCCCO)c1ccc2[nH]ncc2c1Nc1ccc(I)cc1F
pIC50 [11]: < 5.00

Compound: O=C(NOCCO)c1ccc2[nH]ncc2c1Nc1ccc(I)cc1F
pEC50 (HCT-116 [1]): 7.80
pEC50 (A-375 [2]): 8.70
fraction unbound [4]: 0.039
clearance [5]: 36 mL/min/kg
half-life [6]: 1.4 h
Vd [7]: 2.4 L/kg
AUC [8]: 1.01 µM·h
AUC [9]: 1.06 µM·h
bioavailability [10]: 21%
fraction unbound [21]: 0.03
half-life [22]: 0.6 h
half-life [29]: 2.9 h
Vd [23]: 2 L/kg
AUC (Mus musculus [30]): 0.41 µM·h
AUC (Mus musculus [31]): 1.96 µM·h
F (Mus musculus [26]): 94%
solubility [32]: 80 µg/mL (≈ 175 µM)
solubility [33]: 180 µg/mL (≈ 395 µM)
Papp A→B [16]: 9.9 ×10⁻⁶ cm/s
Drug metabolism (Rattus norvegicus [34]): Active
Papp B→A [18]: 13.8 ×10⁻⁶ cm/s
clearance [27]: 88 mL/min/kg
Drug metabolism (Rattus norvegicus [35]): Active
inhibition in vivo at 5 mg/kg (HCT-116 [28]; HCT-116, 504 h, read-out: GI): 94%
Activity (Mus musculus [36]): Non-toxic
growth inhibition (GI) (HCT-116 [37]): Active
Activity (Mus musculus [38]): 10%
inhibition in vivo at 25 mg/kg (Mus musculus [39]): 70%
CL free (Rattus norvegicus [19]): 923 mL/min/kg
fAUC (Rattus norvegicus [20]): 0.04 µM·h
